Calls of active or inactive are those of the source. The rule behind the calls is not given here.
Assays:
[1] = system: HeLa; experiment: Induction of apoptosis in human HeLa cells assessed as late apoptotic cells at 5 uM after 24 hrs using FITC-conjugated annexin V and propidium iodide staining by flow cytometry assay (RVb = 1.9 %); assay type: functional
[2] = system: HeLa; experiment: Cell cycle arrest in human HeLa cells assessed as reduction of cells at G1 phase at 1.25 uM after 24 hrs using propidium iodide staining by flow cytometry; assay type: functional, cell-based
Summary of the method: (§1)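 Exponentially growing cells (5 × 10^5) exposed to graded compound levels, 0.312 to 5 μM, for 24 or 48 h; collected, fixed in ice-cold 70% ethanol, treated with lysis buffer containing RNase A and 0.1% Triton X-100, stained with propidium iodide; DNA content read by flow cytometry. Mean ± SEM of two independent experiments.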

[3] = system: HeLa; experiment: Induction of apoptosis in human HeLa cells assessed as necrotic cells at 5 uM after 24 hrs using FITC-conjugated annexin V and propidium iodide staining by flow cytometry assay (RVb = 1.9 %); assay type: functional
[4] = system: HeLa; experiment: Cell cycle arrest in human HeLa cells assessed as hypodiploid peak at sub-G1 phase at 0.312 to 5 uM uM after 48 hrs using propidium iodide staining by flow cytometry; assay type: functional, cell-based; summary of the method: as §1
[5] = system: HL-60; experiment: Antiproliferative activity against human HL60 cells after 72 hrs by MTT assay; assay type: functional, cell-based; conditions: HL-60, 72 h
[6] = system: HeLa; experiment: Induction of apoptosis in human HeLa cells assessed as necrotic cells at 1.25 uM after 24 hrs using FITC-conjugated annexin V and propidium iodide staining by flow cytometry assay (RVb = 1.9 %); assay type: functional
[7] = system: A549; experiment: Antiproliferative activity against human A549 cells after 72 hrs by MTT assay; assay type: functional, cell-based; conditions: A549, 72 h
Summary of the method: (§2)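 A549 and HeLa cells grown in DMEM with 10% FBS and penicillin/streptomycin. Plated at 8 × 10^3 cells/well and held 18 h at 37 °C in 5% CO2. Medium replaced with compound in complete medium at varied concentrations for 72 h at 37 °C, then MTT read.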

[8] = system: HeLa; experiment: Induction of apoptosis in human HeLa cells assessed as early apoptotic cells at 1.25 uM after 24 hrs using FITC-conjugated annexin V and propidium iodide staining by flow cytometry assay (RVb = 1.5 %); assay type: functional
[9] = system: HeLa; experiment: Cell cycle arrest in human HeLa cells assessed as accumulation at G2/M phase at 0.625 uM after 24 hrs using propidium iodide staining by flow cytometry relative to control; assay type: functional; summary of the method: as §1
[10] = system: Jurkat; experiment: Cell cycle arrest in human Jurkat cells assessed as accumulation at G2/M phase at 1.25 uM after 24 hrs using propidium iodide staining by flow cytometry relative to control; assay type: functional; summary of the method: as §1
[11] = system: HeLa; experiment: Cell cycle arrest in human HeLa cells assessed as reduction of cells at S phase at 1.25 uM after 24 hrs using propidium iodide staining by flow cytometry; assay type: functional, cell-based; summary of the method: as §1
[12] = system: HeLa; experiment: Induction of apoptosis in human HeLa cells assessed as early apoptotic cells at 5 uM after 24 hrs using FITC-conjugated annexin V and propidium iodide staining by flow cytometry assay (RVb = 1.5 %); assay type: functional
[13] = system: HeLa; experiment: Induction of apoptosis in human HeLa cells assessed as ROS production after 24 to 48 hrs using H2-DCFDA staining by flow cytometry; assay type: functional, cell-based
Summary of the method: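 ROS probe: after 24 or 48 h exposure, HeLa cells resuspended in HBSS with 0.1 μM H2DCFDA, incubated 30 min at 37 °C, spun and resuspended in HBSS; fluorescence recorded by flow cytometry, excitation 488 nm, emission 530 nm.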

[14] = system: HeLa; experiment: Induction of apoptosis in human HeLa cells assessed as increase of Bcl-2 protein expression up to 2.5 uM after 24 to 48 hrs by Western blot analysis; assay type: functional, cell-based
Summary of the method: (§3)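 Treated cells washed twice in ice-cold PBS, lysed 30 min on ice, lysate cleared at 15000×g, 4 °C, 10 min; protein by BCA. 20 μg per lane on SDS-PAGE (7.5–15%), PVDF transfer, overnight block at 4 °C; primary antibodies 2 h at room temperature, peroxidase secondaries 60 min, ECL detection; β-actin loading control.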

[15] = system: K562; experiment: Antiproliferative activity against human K562 cells after 72 hrs by MTT assay; assay type: functional, cell-based; conditions: K562, 72 h
[16] = system: HeLa; experiment: Induction of apoptosis in human HeLa cells assessed as necrotic cells at 2.5 uM after 24 hrs using FITC-conjugated annexin V and propidium iodide staining by flow cytometry assay (RVb = 1.9 %); assay type: functional
[17] = system: HeLa; experiment: Induction of apoptosis in human HeLa cells assessed as increase of Bax protein expression up to 2.5 uM after 24 to 48 hrs by Western blot analysis; assay type: functional, cell-based; summary of the method: as §3
[18] = system: HeLa; experiment: Induction of apoptosis in human HeLa cells assessed as late apoptotic cells at 2.5 uM after 24 hrs using FITC-conjugated annexin V and propidium iodide staining by flow cytometry assay (RVb = 1.9 %); assay type: functional
[19] = system: HeLa; experiment: Induction of apoptosis in human HeLa cells assessed as viable cells at 1.25 uM after 24 hrs using FITC-conjugated annexin V and propidium iodide staining by flow cytometry assay (RVb = 94.7 %); assay type: functional; conditions: read-out: Activity
[20] = system: HeLa; experiment: Upregulation of cyclin B1 protein expression in human HeLa cells after 24 to 48 hrs by Western blot analysis; assay type: functional, cell-based; summary of the method: as §3
[21] = system: HeLa; experiment: Induction of apoptosis in human HeLa cells assessed as caspase-3-mediated cleavage of PARP at 0.625 to 2.5 uM; assay type: functional, cell-based; conditions: TDE = time-dependent effect; summary of the method: as §3
[22] = system: HeLa; experiment: Induction of apoptosis in human HeLa cells assessed as viable cells at 5 uM after 24 hrs using FITC-conjugated annexin V and propidium iodide staining by flow cytometry assay (RVb = 94.7 %); assay type: functional; conditions: read-out: Activity
[23] = system: Jurkat; experiment: Cell cycle arrest in human Jurkat cells assessed as accumulation at G2/M phase after 24 hrs using propidium iodide staining by flow cytometry; assay type: functional, cell-based; summary of the method: as §1
[24] = system: HeLa; experiment: Induction of apoptosis in human HeLa cells assessed as caspase-3-mediated cleavage of PARP after 48 hrs by Western blot analysis; assay type: functional, cell-based; summary of the method: as §3
[25] = system: Jurkat; experiment: Antiproliferative activity against human Jurkat cells after 72 hrs by MTT assay; assay type: functional, cell-based
[26] = system: HeLa; experiment: Induction of apoptosis in human HeLa cells assessed as necrotic cells at 0.62 uM after 24 hrs using FITC-conjugated annexin V and propidium iodide staining by flow cytometry assay (RVb = 1.9 %); assay type: functional
[27] = system: HeLa; experiment: Induction of apoptosis in human HeLa cells assessed as loss of mitochondrial membrane potential at 0.625 to 2.5 uM using Rho123 staining by flow cytometry; assay type: functional, cell-based; conditions: TDE = time-dependent effect
Summary of the method: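 After 24 or 48 h exposure, HeLa cells were pelleted, resuspended in HBSS with 0.1 μM rhodamine 123, held 20 min at 37 °C, spun and resuspended in HBSS; fluorescence read by flow cytometry. Mean ± S.E.M. of 3 independent experiments.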

[28] = system: Jurkat; experiment: Cell cycle arrest in human Jurkat cells assessed as accumulation at G1 phase at 1.25 uM after 24 hrs using propidium iodide staining by flow cytometry relative to control; assay type: functional; summary of the method: as §1
[29] = system: HeLa; experiment: Induction of apoptosis in human HeLa cells assessed as viable cells at 0.62 uM after 24 hrs using FITC-conjugated annexin V and propidium iodide staining by flow cytometry assay (RVb = 94.7 %); assay type: functional; conditions: read-out: Activity
[30] = system: HeLa; experiment: Antiproliferative activity against human HeLa cells assessed as cell viability after 72 hrs by MTT assay; assay type: functional, cell-based; summary of the method: as §2
[31] = system: HeLa; experiment: Induction of apoptosis in human HeLa cells assessed as late apoptotic cells at 1.25 uM after 24 hrs using FITC-conjugated annexin V and propidium iodide staining by flow cytometry assay (RVb = 1.9 %); assay type: functional

In the case of CCOc1ccc(Nc2c(C(=O)c3cc(OC)c(OC)c(OC)c3)sc3ccccc23)cc1, the Activity [1] is reported as 25.4%, the Activity [2] is reported as “Active” and the Activity [3] is reported as 17.4%. For the same molecule, the Activity [4] was “Active”, the IC50 [5] was 0.5 µM and the Activity [6] was 13.4%. The IC50 [7] was 1.4 µM, the Activity [8] was 6.8% and the Activity [9] was 52%. The Activity [10] was 70%, the Activity [11] was “Active” and the Activity [12] was 7.2%. For the same molecule, the Activity [13] was “Active”, the Activity [14] was “Active” and the IC50 [15] was 0.2 µM. The Activity [16] was 19.3%, the Activity [17] was “inactive” and the Activity [18] was 24.9%. The viability at 1.25 µM [19] was 63.7%, the Activity [20] was “Dose-dependent effect” and the Activity [21] was “tde”. The viability at 5 µM [22] was 49.9%, the Activity [23] was “Dose-dependent effect” and the Activity [24] was “Active”. For the same molecule, the IC50 [25] was 0.3 µM, the Activity [26] was 15.5% and the Activity [27] was “tde”. The Activity [28] was 10%, the viability at 0.62 µM [29] was 64.9% and the IC50 [30] was 0.7 µM. It also gave an Activity [31] of 16%.
